What all share (type): ADME, organism-based
Data set [1] relates to Mus musculus. The data set can be described thus: Tumor to blood radioactivity ratio was determined in mice at 1 hr after (iv) administration in presence of [125I]-BZA. The settings on record: tumour.
In data set [2] the test system is Mus musculus. Put plainly: Tumor to lung radioactivity ratio was determined in mice at 1 hr after (iv) administration in presence of [125I]-BZA. The settings on record: in vivo.
The subject of data set [3] is Mus musculus. The data set can be described thus: Tumor to liver radioactivity ratio was determined in mice at 6 hr after (iv) administration in presence of [125I]-BZA. As to conditions: in vivo.
Data set [4] has as its system Mus musculus. Put plainly: Biodistribution in tumor was determined at 1 hr in mice bearing C57B16 murine melanoma after (i.v.) administration. As to conditions: in vivo, iv. An outline of the steps: (§1)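 C57 mice carrying B16 melanotic melanoma, implanted s.c. as 5×10^5 viable cells. Tumours were palpable after 10 days. Mice received 0.74 MBq of the 99mTc-labeled complex by tail-vein injection. Groups of n = 3 were killed by exsanguination at each time point. Weighed tissue aliquots were gamma-counted immediately and expressed as decay-corrected %ID/g, mean ± sem.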

In data set [5] the test system is Mus musculus. The data set can be described thus: Biodistribution in tumor was determined at 6 hr in mice bearing C57B16 murine melanoma after (i.v.) administration. The settings on record: in vivo, iv. An outline of the steps: as §1
The subject of data set [6] is Mus musculus. The data set can be described thus: Biodistribution in tumor was determined at 24 hr in mice bearing C57B16 murine melanoma after (i.v.) administration. The settings on record: in vivo, iv. An outline of the steps: as §1
Data set [7] concerns Mus musculus. Put plainly: Tumor to lung radioactivity ratio was determined in mice at 6 hr after (iv) administration in presence of [125I]-BZA. The settings on record: in vivo.
For data set [8], the system named is Mus musculus. Put plainly: Tumor to liver radioactivity ratio was determined in mice at 3h after (iv) administration in presence of [125I]-BZA. The settings on record: in vivo.
The test system of data set [9] is Mus musculus. The data set can be described thus: Tumor to liver radioactivity ratio was determined in mice at 24 hr after (iv) administration in presence of [125I]-BZA. As to conditions: in vivo.
Data set [10] has as its system Mus musculus. Put plainly: Tumor to blood radioactivity ratio was determined in mice at 24 hr after (iv) administration in presence of [125I]-BZA. The settings on record: tumour.
Data set [11] has as its system Mus musculus. Put plainly: Tumor to lung radioactivity ratio was determined in mice at 24 hr after (iv) administration in presence of [125I]-BZA. The settings on record: in vivo.
Data set [12] concerns Mus musculus. The data set can be described thus: Tumor to lung radioactivity ratio was determined in mice at 3h after (iv) administration in presence of [125I]-BZA. As to conditions: in vivo.
Data set [13] has as its system Mus musculus. Put plainly: Tumor to blood radioactivity ratio was determined in mice at 3h after (iv) administration in presence of [125I]-BZA. As to conditions: tumour.
For data set [14], the system named is Mus musculus. Put plainly: Tumor to blood radioactivity ratio was determined in mice at 6 hr after (iv) administration in presence of [125I]-BZA. As to conditions: tumour.
The subject of data set [15] is Mus musculus. The data set can be described thus: Tumor to liver radioactivity ratio was determined in mice at 1 hr after (iv) administration in presence of [125I]-BZA. The settings on record: in vivo.
The test system of data set [16] is Mus musculus. Put plainly: Biodistribution in tumor was determined at 3h in mice bearing C57B16 murine melanoma after (i.v.) administration. As to conditions: in vivo, iv. An outline of the steps:
as §1

Among the data in ChEMBL document CHEMBL1134387, “Synthesis and biodistribution of a new oxo-technetium-99m bis(aminothiol) complex as a potential melanoma tracer” (J Med Chem, 2001) are Ratio and ID/g values, retold here.

For the compound `CCN(CC)CCNC(=O)c1ccc([125I])cc1`, the Ratio is on record as 6.55 with Mus musculus [1]; 0.62 in the data set on Mus musculus [2]; 3.83 in the data set on Mus musculus [3]; 2.13 in the data set on Mus musculus [7]; 1.1 in the data set with Mus musculus [8]; 4.94 with Mus musculus [9]. Moreover, the Ratio was found to be 37.33 with Mus musculus [10]; 15.82 in the data set on Mus musculus [11]; 0.69 in the data set with Mus musculus [12]; 7.79 in the data set on Mus musculus [13]; 17.58 in the data set with Mus musculus [14]; 1.12 with Mus musculus [15]. For the same compound, the ID/g in the data set on Mus musculus [4] is reported as 6.75%; with Mus musculus [5] it was 3.53%; in the data set with Mus musculus [6], 0.79%; in the data set on Mus musculus [16], 3.85%.
